Published values collected from several papers.
Protocols differ between the studies behind these lines.
pH: 7.4

| Compound | technique | sample | time | quantity | result |
| --- | --- | --- | --- | --- | --- |
| Cc1ccc2[nH]c(=S)n(Cc3cccnc3)c(=O)c2c1 | shake flask | aqueous buffer |  | logD | 2.88 |
| CCCCCC(=O)N[C@H]1[C@H]([C@H](O)[C@H](O)CO)OC(C(=O)O)=C[C@@H]1O | shake flask | aqueous buffer | 2 h | logD | -0.92 |
| O=c1c2cc(Cl)ccc2[nH]c(=S)n1Cc1cccnc1 | shake flask | aqueous buffer |  | logD | 3.16 |
| COc1cc(C(=O)c2nc(-c3cccc4[nH]ccc34)c[nH]2)cc(OC)c1OC |  |  |  | logD | 3.69 |
| CC1(C)NC(=O)N(c2ccc(F)c(C(F)(F)F)c2F)C1=O | HPLC |  |  | chromatographic logD | 2.7 |
| CCCCCc1cn([C@H]2[C@H]([C@H](O)[C@H](O)CO)OC(C(=O)O)=C[C@@H]2O)nn1 | shake flask | aqueous buffer | 2 h | logD | -0.3 |
| O=C1NC2(CCC2)C(=O)N1c1ccc(F)c(C(F)(F)F)c1 | HPLC |  |  | chromatographic logD | 3 |
| c1cc(-c2ccc3ncnc(Nc4ncco4)c3c2)cc(N2C[C@H]3C[C@@H]2CO3)c1 | shake flask | aqueous buffer |  | logD | 3.5 |
